We go through 24 molecules from ChEMBL document CHEMBL1144642, “Antiproliferative activity of 2-alkyl-4-halopiperidines and 2-alkyl-4-halo-1,2,5,6-tetrahydropyridines in solid tumor cell lines” (2007).

Format in all cases: functional
In one assay the test system is A2780. The experiment in a line: Antiproliferative activity against human A2780 cells after 48 hrs by SRB assay. The following applies: A2780, 48 h. The essentials: (§1)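 NCI protocol, SRB read-out after 48 h continuous drug exposure. GI50, TGI and LC50 derived; 100 μM was the top concentration tested, with TGI and LC50 reported only when under 100 μM. GI50 values are means of two to four experiments ± standard deviation.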
On the technique in general: In SRB staining, fixed cells bind dye roughly in proportion to their protein.

For assay [1], the system named is SW1573. The assay is described as follows: Antiproliferative activity against human SW1573 cells after 48 hrs by SRB assay. Particulars: SW1573, 48 h. Summed up:
as §1

Assay [2] concerns WiDr. The assay is described as follows: Antiproliferative activity against human WiDr cells after 48 hrs by SRB assay. The essentials:
as §1

The subject of assay [3] is SW1573. The experiment in a line: Cell cycle arrest in human SW1573 cells assessed as accumulation at G2/M phase at 10 uM after 24 hrs relative to control. The essentials:
(§2)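 Cells seeded at 0.7–1 × 10⁶ per well and left 24 h, then exposed 24 h to 10 or 20 μM beside untreated controls. Trypsinized, fixed in ice-cold 70% ethanol overnight at −20 °C, treated with RNAse and propidium iodide 30 min at 37 °C in the dark. DNA content read by flow cytometry (25,000 cells/sample); G2/M percentage compared with control.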

For assay [4], the system named is WiDr. The assay is described as follows: Cell cycle arrest in human WiDr cells assessed as accumulation at G2/M phase at 20 uM after 24 hrs relative to control. The essentials: as §2
For assay [5], the system named is SW1573. The assay is described as follows: Cell cycle arrest in human SW1573 cells assessed as accumulation at G2/M phase at 20 uM after 24 hrs relative to control. The essentials:
as §2

The test system of assay [6] is WiDr. The experiment in a line: Cell cycle arrest in human WiDr cells assessed as accumulation at G2/M phase at 10 uM after 24 hrs relative to control. The essentials: as §2

As usually defined, the GI50 is the concentration that inhibits growth by half. Higher therefore signals lower sensitivity of the cells. A word on the TGI: it is the concentration at which net growth stops. Low values mean more potent growth arrest, high ones less potent growth arrest. The LC50 is the concentration lethal to half of the exposed cells or organisms. Low values mean greater toxicity, high ones lower toxicity.

As to `Cc1ccc(S(=O)(=O)N2CCC(Br)CC2)cc1`, the concentration for 50% growth inhibition (GI50) in the assay on A2780, in the assay with SW1573 [1] and in the assay on WiDr [2] was above 100 µM throughout.

Turning to `Cc1ccc(S(=O)(=O)N2CC=C(Cl)CC2)cc1`, the GI50 in the assay on A2780, with SW1573 [1] and in the assay on WiDr [2] was above 100 µM each time.

Regarding `Cc1ccc(S(=O)(=O)N2CC[C@@H](Br)C[C@@H]2Cc2ccccc2)cc1`, the values for the GI50 with A2780, in the assay on SW1573 [1] and in the assay with WiDr [2] were 63 µM, 73 µM and 37 µM, respectively.

As to `Cc1ccc(S(=O)(=O)N2CC[C@@H](Br)C[C@@H]2C2CCCCC2)cc1`, the GI50 is above 100 µM with A2780, 82 µM in the assay on SW1573 [1] and 14 µM in the assay with WiDr [2].

For the molecule `CCCCCCCC1C=C(Br)CCN1S(=O)(=O)c1ccc(C)cc1` (centres undefined), the GI50 was above 100 µM in the assay with A2780, 49 µM in the assay on SW1573 [1] and 40 µM with WiDr [2].

Take `CCCCCCC[C@H]1C[C@H](Cl)CCN1S(=O)(=O)c1ccc(C)cc1`: the GI50 in the assay with A2780 is above 100 µM; in the assay with SW1573 [1], above 100 µM; in the assay on WiDr [2], 54 µM.

Consider `Cc1ccc(S(=O)(=O)N2CCC(Cl)CC2)cc1`, for which the GI50 in the assay on A2780, in the assay with SW1573 [1] and with WiDr [2] was above 100 µM throughout.

For the molecule `Cc1ccc(S(=O)(=O)N2CC[C@@H](Cl)C[C@@H]2c2ccccc2)cc1`, the GI50 with A2780 was above 100 µM; with SW1573 [1], above 100 µM; in the assay with WiDr [2], 37 µM.

Take `Cc1ccc(S(=O)(=O)N2CCC(Cl)=CC2C2CCCCC2)cc1` (centres undefined): the GI50 in the assay with A2780 came out at 39 µM; in the assay on SW1573 [1], 62 µM; in the assay with WiDr [2] it was 24 µM.

Take `Cc1ccc(S(=O)(=O)N2CC[C@@H](Cl)C[C@@H]2Cc2ccccc2)cc1`: the results for the GI50 in the assay on A2780, in the assay on SW1573 [1] and in the assay with WiDr [2] were 19 µM, 12 µM and 20 µM, respectively. Moreover, the TGI stood at 50 µM in the assay with A2780 and 66 µM with SW1573 [1].

On to `Cc1ccc(S(=O)(=O)N2CCC(Cl)=CC2c2ccccc2)cc1` (centres undefined), for which, in the assay on A2780, halving of growth (GI50) required 17 µM, the LC50 (50% lethal concentration) is 86 µM and total growth inhibition (TGI) required 42 µM. Also, in the assay with SW1573 [1], it took 16 µM to inhibit growth by half (GI50), the LC50 came out at 87 µM and the TGI was determined as 37 µM. In the assay with WiDr [2], the GI50 came out at 18 µM, the LC50 (50% lethal concentration) came out at 91 µM and the total growth inhibition concentration (TGI) turned out to be 77 µM.

As for `Cc1ccc(S(=O)(=O)N2CCC(Br)=CC2C2CCCCC2)cc1` (centres undefined), the GI50 in the assay on A2780 was 44 µM; in the assay with SW1573 [1] it was 65 µM; in the assay on WiDr [2], 18 µM.

For the molecule `Cc1ccc(S(=O)(=O)N2CC[C@@H](Br)C[C@@H]2CC(C)C)cc1`, the GI50 came out at 39 µM in the assay on A2780, 22 µM in the assay with SW1573 [1] and 14 µM with WiDr [2].

With `Cc1ccc(S(=O)(=O)N2CCC(Cl)=CC2CC(C)C)cc1` (centres undefined), the GI50 with A2780 is 35 µM; with SW1573 [1], 31 µM; with WiDr [2], 21 µM.

As to `Cc1ccc(S(=O)(=O)N2CCC(Br)=CC2Cc2ccccc2)cc1` (centres undefined), the figures for the GI50 with A2780, in the assay on SW1573 [1] and in the assay with WiDr [2] were 27 µM, 21 µM and 24 µM, respectively. Besides, the TGI with A2780 is 77 µM; in the assay with SW1573 [1], 78 µM; with WiDr [2] it was 71 µM.

With `Cc1ccc(S(=O)(=O)N2CCC(Br)=CC2CC(C)C)cc1` (centres undefined), the GI50 in the assay with A2780 came out at 36 µM; in the assay with SW1573 [1], 26 µM; with WiDr [2], 16 µM.

`Cc1ccc(S(=O)(=O)N2CCC(Br)=CC2c2ccccc2)cc1` (centres undefined): the GI50 in the assay with A2780 came out at 49 µM; in the assay on SW1573 [1], 54 µM; with WiDr [2], 29 µM.

Take `Cc1ccc(S(=O)(=O)N2CC[C@@H](Br)C[C@@H]2c2ccccc2)cc1`: the GI50 in the assay with A2780 is above 100 µM; with SW1573 [1], above 100 µM; in the assay on WiDr [2] it was 36 µM.

For `CCCCCCCC1C=C(Cl)CCN1S(=O)(=O)c1ccc(C)cc1` (centres undefined), the GI50 with A2780 was 92 µM; with SW1573 [1] it was 49 µM; in the assay on WiDr [2], 50 µM.

For `Cc1ccc(S(=O)(=O)N2CC[C@@H](Cl)C[C@@H]2CC(C)C)cc1`, the GI50 in the assay on A2780 was 36 µM; with SW1573 [1], 19 µM; with WiDr [2], 22 µM.

As to `CCCCCCC[C@H]1C[C@H](Br)CCN1S(=O)(=O)c1ccc(C)cc1`, the GI50 in the assay with A2780, in the assay with SW1573 [1] and in the assay with WiDr [2] was above 100 µM each time.

As for `Cc1ccc(S(=O)(=O)N2CC[C@@H](Cl)C[C@@H]2C2CCCCC2)cc1`, the GI50 in the assay with A2780 amounted to 72 µM; with SW1573 [1], 53 µM; with WiDr [2], 15 µM.

As for `Cc1ccc(S(=O)(=O)N2CC=C(Br)CC2)cc1`, the GI50 in the assay with A2780, in the assay with SW1573 [1] and with WiDr [2] was above 100 µM each time.

On to `Cc1ccc(S(=O)(=O)N2CCC(Cl)=CC2Cc2ccccc2)cc1` (centres undefined), for which the Activity was found to be 25% with SW1573 [3], 81% in the assay on WiDr [4], 38% with SW1573 [5] and 53% in the assay with WiDr [6]. For the same molecule, the values for the GI50 with A2780, in the assay on SW1573 [1] and in the assay on WiDr [2] were 4.8 µM, 6.6 µM and 3.3 µM, respectively. In the assay on WiDr [2], the LC50 (50% lethal concentration) was 79 µM. This molecule also displayed a TGI in the assay on WiDr [2] of 14 µM.
